Test results from ChEMBL document CHEMBL4433227, “Enhancing the ligand efficiency of anti-HIV compounds targeting frameshift-stimulating RNA” (Bioorg Med Chem, 2019).
The source made the active and inactive calls. No cut-off for these calls is given here.

How the values were obtained:
[1] = tested on: Human immunodeficiency virus 1; assay: Binding affinity to HIV-1 FSS RNA assessed as dissociation rate constant by SPR assay
In short: (§1)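 Compounds injected in HBS at 80 μL/min for 1 min, at least two injections per concentration. Each curve fit to a 1:1 Langmuir model, using the two lowest fittable concentrations. Kinetic constants averaged.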

[2] = Binding affinity to HIV-1 FSS RNA assessed as dissociation constant by SPR assay; set-up: species or system Human immunodeficiency virus 1; in short: as §1
[3] = tested on: Human immunodeficiency virus 1; assay: Binding affinity to HIV-1 FSS RNA assessed as association rate constant by SPR assay; in short: as §1
[4] = tested on: Human immunodeficiency virus; assay: Binding affinity to HIV frameshift-stimulating RNA assessed as upregulation of HIV p160 Gag-pol protein expression by Western blot analysis
[5] = tested on: Human immunodeficiency virus; assay: Antiviral activity against pseudotyped HIV assessed as reduction in viral production; format: functional, organism-based
[6] = tested on: Human immunodeficiency virus; assay: Antiviral activity against pseudotyped HIV assessed as reduction in viral infectivity; format: functional, organism-based
[7] = tested on: Human immunodeficiency virus 1; assay: Antiviral activity against HIV1 3B infected in human MT2 cells assessed as reduction in p24 Gag protein production at 25 uM on day 6 post infection by ELISA relative to control; format: functional; set-up: scale not given: the % may be the effect or the level left
[8] = (§2) Competitive binding affinity to HIV-1 FSS RNA assessed as dissociation constant in presence of bulk yeast tRNA by SPR assay; set-up: species or system Human immunodeficiency virus 1
Homo sapiens [9] = organism: Homo sapiens; assay: Binding affinity to human IRF5 RNA at 2 uM dialyzed up to 36 hrs by HPLC analysis
In short: (§3)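 RNAs refolded at 2.5 μM in PBS with 1 mM EDTA (25 °C, 90 °C, then 27 °C). Tubes (3500 MWCO) held 200 μL of RNA, in duplicate, with an RNA-free control tube. Dialysis against 2.0 μM compound in PBS for 36 h. Compound concentration inside the tubes measured by HPLC.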

Homo sapiens [10] = organism: Homo sapiens; assay: Binding affinity to human BDNF RNA at 2 uM dialyzed up to 36 hrs by HPLC analysis; in short: as §3
[11] = tested on: Human immunodeficiency virus 1; assay: Binding affinity to HIV-1 FSS RNA at 2 uM dialyzed up to 36 hrs by HPLC analysis; in short: as §3
[12] = Cytotoxicity against human HEK293FT cells assessed as reduction in viability at < 40 uM after 24 hrs by WST1 assay; format: cell-based
In short: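 HEK293FT cells, 2.5×10^4/well in triplicate, grown in DMEM with 10% FBS and 1% pen-strep at 37 °C. After 4 h adherence, compound dilutions added for 24 h. WST-1 then added for 1 h and the signal read on a plate reader. Mitochondrial activity taken as the metabolic read-out.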

[13] = tested on: Human immunodeficiency virus 1; assay: Antiviral activity against patient derived multidrug resistant HIV1 AD.MDR01; format: functional, organism-based
[14] = tested on: Human immunodeficiency virus 1; assay: Antiviral activity against HIV1 3B; format: functional, organism-based
[15] = tested on: Human immunodeficiency virus 1; assay: Antiviral activity against HIV1 3B infected in human MT2 cells assessed as reduction in p24 Gag protein production on day 6 post infection by ELISA; format: functional, organism-based; details: Human immunodeficiency virus 1, 3B, MT2, 144 h
[16] = tested on: Human immunodeficiency virus 1; assay: as §2

SMILES | Kdiss [1] | Kd [2] [nM] | Ka [3] | Kd [8] [nM] | Activity [7] [%] | other results
CN(C(=O)c1cnc2ccccc2c1)[C@@H](CCn1cc(C[C@@H](C(=O)N2C[C@H](O)C[C@H]2C(=O)N(C)[C@@H](Cc2ccccc2)C(N)=O)N(C)C(=O)c2cnc3ccccc3c2)nn1)C(=O)N1C[C@H](O)C[C@H]1C(=O)N(C)[C@@H](Cc1ccccc1)C(N)=O | 5.41 ×10⁻³ /s | 1470 | 4.09 ×10³ /M.s |  |  | 
CCc1nc2cc3ccccc3cc2cc1C(=O)N[C@@H](C/C=C\C[C@H](NC(=O)c1cc2cc3ccccc3cc2nc1CC)C(=O)N1CCC[C@H]1C(=O)N[C@@H](Cc1ccccc1)C(=O)NCCCN)C(=O)N1CCC[C@H]1C(=O)N[C@@H](Cc1ccccc1)C(=O)NCCCN |  | 102 |  |  |  | Activity [4]: Dose-dependent effect; Activity [5]: Active; Activity [6]: Active
CN(C(=O)c1cnc2ccccc2c1)[C@@H](CCn1cc(C[C@@H](C(=O)N2CCC[C@H]2C(=O)N(C)[C@@H](Cc2ccccc2)C(=O)NCCCN)N(C)C(=O)c2cnc3ccccc3c2)nn1)C(=O)N1CCC[C@H]1C(=O)N(C)[C@@H](Cc1ccccc1)C(=O)NCCCN | 2.26 ×10⁻³ /s | 62.2 | 5.66 ×10⁴ /M.s | 124 | 63 | Activity (Homo sapiens [9]): Active; Activity (Homo sapiens [10]): Active; Activity [11]: Active
CN(C(=O)c1cnc2ccccc2c1)[C@@H](CCn1cc(C[C@@H](C(=O)N2C[C@H](O)C[C@H]2C(=O)N(C)[C@@H](Cc2ccccc2)C(=O)NCCCN)N(C)C(=O)c2cnc3ccccc3c2)nn1)C(=O)N1C[C@H](O)C[C@H]1C(=O)N(C)[C@@H](Cc1ccccc1)C(=O)NCCCN | 5.42 ×10⁻³ /s | 110 | 6.74 ×10⁴ /M.s | 183 | 63 | 
CCc1nc2cc3ccccc3cc2cc1C(=O)N(C)[C@@H](CCn1cc(C[C@@H](C(=O)N2CCC[C@H]2C(=O)N(C)[C@@H](Cc2ccccc2)C(=O)NCCCN)N(C)C(=O)c2cc3cc4ccccc4cc3nc2CC)nn1)C(=O)N1CCC[C@H]1C(=O)N(C)[C@@H](Cc1ccccc1)C(=O)NCCCN | 3 ×10⁻³ /s | 16 | 1.9 ×10⁵ /M.s | 130 |  | Activity [4]: Dose-dependent effect; Activity [5]: Active; Activity [13]: Active; Activity [14]: Active; Activity [6]: Active; IC50 [15]: 4860 nM
NC[C@@H]1O[C@H](O[C@H]2[C@@H](O)[C@H](O[C@@H]3[C@@H](O)[C@H](N)C[C@H](N)[C@H]3O[C@H]3O[C@H](CN)[C@@H](O)[C@H](O)[C@H]3N)O[C@@H]2CO)[C@H](N)[C@@H](O)[C@@H]1O [FRAMYCETIN] |  | 779000 |  |  |  | Activity [16]: inactive

Second part, led by results:

Kdiss [1] | Kd [2] [nM] | Ka [3] | Kd [8] [nM] | SMILES | Activity [7] [%] | other results
6.8 ×10⁻³ /s | 583 | 1.49 ×10⁴ /M.s | 441 | CCc1nc2ccccc2cc1C(=O)N(C)[C@@H](CCn1cc(C[C@@H](C(=O)N2C[C@H](O)C[C@H]2C(=O)N(C)[C@@H](Cc2ccccc2)C(=O)NCCCN)N(C)C(=O)c2cc3ccccc3nc2CC)nn1)C(=O)N1C[C@H](O)C[C@H]1C(=O)N(C)[C@@H](Cc1ccccc1)C(=O)NCCCN | 63 | 
2.07 ×10⁻² /s | 19300 | 1.69 ×10³ /M.s | 16800 | CCc1nc2ccccc2cc1C(=O)N(C)[C@@H](CCn1cc(C[C@@H](C(=O)N2CCC[C@H]2C(=O)N(C)[C@@H](Cc2ccccc2)C(N)=O)N(C)C(=O)c2cc3ccccc3nc2CC)nn1)C(=O)N1CCC[C@H]1C(=O)N(C)[C@@H](Cc1ccccc1)C(N)=O |  | 
2.37 ×10⁻² /s | 497 | 6.49 ×10⁴ /M.s | 132 | CCc1nc2ccccc2cc1C(=O)N(C)[C@@H](CCn1cc(C[C@@H](C(=O)N2CCC[C@H]2C(=O)N(C)[C@@H](Cc2ccccc2)C(=O)NCCCN)N(C)C(=O)c2cc3ccccc3nc2CC)nn1)C(=O)N1CCC[C@H]1C(=O)N(C)[C@@H](Cc1ccccc1)C(=O)NCCCN | 63 | Activity [12]: Toxic
